Reference: ChEMBL document CHEMBL1145889, “Potent and selective inhibitors of platelet-derived growth factor receptor phosphorylation. 3. Replacement of quinazoline moiety and improvement of metabolic polymorphism of 4-[4-(N-substituted (thio)carbamoyl)-1-piperazinyl]-6,7-dimethoxyquinazoline derivatives” (J Med Chem, 2003)

Columns and labels:
Assay type in all cases: ADME, organism-based
[1] = Half-life period of intravenously administered compound (1 mg/kg) in rat no.11 belonging to the phenotype […] (poor metaboliser); details: in vivo, iv
Outline: (§1)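 Male Sprague–Dawley rats (n = 4) were first phenotyped by a 3 mg/kg oral dose. Plasma taken at 30 min was run on HPLC, and a metabolite peak present marked EM, absent marked PM. After a 1-week washout, each phenotype (n = 2) received 1 mg/kg intravenously. Plasma concentration was determined by HPLC.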

[2] = Pharmacokinetic parameter (AUC) was determined after administering 1 mg/kg of compound intravenously in rat no.11 belonging to the phenotype […] (poor metaboliser); parameters: dose 1 mg/kg, route intravenous; details: in vivo, iv; outline: as §1
[3] = Plasma clearance was determined after administering 1 mg/kg of compound intravenously in rat no.10 belonging to the phenotype […] (poor metaboliser); parameters: dose 1 mg/kg, route intravenous; details: iv; outline: as §1
[4] = Volume of distribution at steady state was determined after administering 1 mg/kg of compound intravenously in rat no.9 belonging to the phenotype EM (extensive metaboliser); parameters: dose 1 mg/kg, route intravenous; details: in vivo, iv, read-out: Vdss; outline: as §1
[5] = Half-life period of intravenously administered compound (1 mg/kg) in rat no.9 belonging to the phenotype EM (extensive metaboliser); details: in vivo, iv; outline: as §1
[6] = Plasma clearance was determined after administering 1 mg/kg of compound intravenously in rat no.9 belonging to the phenotype EM (extensive metaboliser); parameters: dose 1 mg/kg, route intravenous; details: iv; outline: as §1
[7] = Pharmacokinetic parameter (AUC) was determined after administering 1 mg/kg of compound intravenously in rat no.9 belonging to the phenotype EM (extensive metaboliser); parameters: dose 1 mg/kg, route intravenous; details: in vivo, iv; outline: as §1
[8] = Volume of distribution at steady state was determined after administering 1 mg/kg of compound intravenously in rat no.11 belonging to the phenotype EM (poor metaboliser); parameters: dose 1 mg/kg, route intravenous; details: in vivo, iv, read-out: Vdss; outline: as §1
[9] = Volume of distribution at steady state was determined after administering 1 mg/kg of compound intravenously in rat no.10 belonging to the phenotype […] (poor metaboliser); parameters: dose 1 mg/kg, route intravenous; details: in vivo, iv, read-out: Vdss; outline: as §1
[10] = Volume of distribution at steady state was determined after administering 1 mg/kg of compound intravenously in rat no.8 belonging to the phenotype EM (extensive metaboliser); parameters: dose 1 mg/kg, route intravenous; details: in vivo, iv, read-out: Vdss; outline: as §1
[11] = Plasma clearance was determined after administering 1 mg/kg of compound intravenously in rat no.8 belonging to the phenotype EM (extensive metaboliser); parameters: dose 1 mg/kg, route intravenous; details: iv; outline: as §1
[12] = Pharmacokinetic parameter (AUC) was determined after administering 1 mg/kg of compound intravenously in rat no.10 belonging to the phenotype […] (poor metaboliser); parameters: dose 1 mg/kg, route intravenous; details: in vivo, iv; outline: as §1
[13] = Plasma clearance was determined after administering 1 mg/kg of compound intravenously in rat no.11 belonging to the phenotype […] (poor metaboliser); parameters: dose 1 mg/kg, route intravenous; details: iv; outline: as §1
[14] = Half-life period of intravenously administered compound (1 mg/kg) in rat no.10 belonging to the phenotype […] (poor metaboliser); details: in vivo, iv; outline: as §1
[15] = Half-life period of intravenously administered compound (1 mg/kg) in rat no.8 belonging to the phenotype EM (extensive metaboliser); details: in vivo, iv; outline: as §1
[16] = Pharmacokinetic parameter (AUC) was determined after administering 1 mg/kg of compound intravenously in rat no.8 belonging to the phenotype EM (extensive metaboliser); parameters: dose 1 mg/kg, route intravenous; details: in vivo, iv; outline: as §1
[17] = read-out: T1/2 alpha (converted)
[18] = read-out: T1/2 beta (converted)

COCCOc1cc2c(N3CCN(C(=O)Nc4ccc(C#N)cc4)CC3)ncnc2cc1OC
half-life [1, 17]: 3.58 min | half-life [1, 18]: 13.1 min | AUC [2]: 950 ng·h/mL | clearance [3]: 13.1 mL/min/kg | Vd [4]: 0.252 L/kg | half-life [5, 17]: 2.99 min | half-life [5, 18]: 15.7 min | clearance [6]: 13.2 mL/min/kg | AUC [7]: 1260 ng·h/mL | Vd [8]: 0.286 L/kg | Vd [9]: 0.232 L/kg | Vd [10]: 0.215 L/kg | clearance [11]: 14.4 mL/min/kg | AUC [12]: 1280 ng·h/mL | clearance [13]: 17.5 mL/min/kg | half-life [14, 17]: 1.9 min | half-life [14, 18]: 15.5 min | half-life [15, 17]: 2.69 min | half-life [15, 18]: 13.8 min | AUC [16]: 1160 ng·h/mL
